From ChEMBL document CHEMBL1687720 (Antimicrob Agents Chemother, 2009)
≈ marks a conversion by molar mass, not a printed value. Calls of active or inactive are those of the source. No cut-off for these calls is given here.

Tests used:
L6 = test: Cytotoxicity against rat L6 cells; format: cell-based
Plasmodium falciparum [1] = test: Antiplasmodial activity against chloroquine-sensitive Plasmodium falciparum 3D7 assessed as inhibition of ring stage parasite growth at IC50 after 6 hr by [3H]hypoxanthine incorporation assay; format: functional, organism-based
Method in brief: (§1)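 P. falciparum 3D7 is synchronized with sorbitol. […] Cells are washed four times, then labelled with [3H]hypoxanthine for 24 h. Growth is given as % of untreated control for each stage, in triplicate.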

Plasmodium falciparum [2] = test: Antiplasmodial activity against chloroquine-sensitive Plasmodium falciparum 3D7 assessed as inhibition of trophozoite stage parasite growth at IC50 after 6 hr by [3H]hypoxanthine incorporation assay; format: functional, organism-based; method in brief: as §1
Plasmodium falciparum [3] = test: Antiplasmodial activity against chloroquine-sensitive Plasmodium falciparum 3D7 assessed as inhibition of schizont stage parasite growth at IC50 after 6 hr by [3H]hypoxanthine incorporation assay; format: functional, organism-based; method in brief: as §1
Heme = test: Inhibition of heme aggregation at 500 uM
Method in brief: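 Hemin chloride stock (10 mM in 0.1 M NaOH), prepared fresh and held at 37°C for at least 1 h. Aggregation run in 20 mM sodium phosphate pH 5.2 with 25 μM initial heme at 37°C. Inhibitor dissolved in dimethylformamide or buffer. After incubation, samples centrifuged and absorbance read at 360 nm, with matching control values subtracted.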

Row | inhibition (Heme) | Compound | IC50 (L6) [ng/mL] | growth inhibition (GI) (Plasmodium falciparum [1]) | growth inhibition (GI) (Plasmodium falciparum [2]) | growth inhibition (GI) (Plasmodium falciparum [3])
1 | – | COc1cc([C@@H]2c3cc4c(cc3[C@H](O)[C@H]3COC(=O)[C@H]23)OCO4)cc(OC)c1OC [PODOFILOX] | 8 (≈ 0.0193 µM) | – | – | –
2 | inactive | CCN(CC)CCCC(C)Nc1ccnc2cc(Cl)ccc12 (stereo not given) | – | Active | Active | Active
